Assay results from ChEMBL document CHEMBL4350958, “Rational Design of Short Peptide Variants by Using Kunitzin-RE, an Amphibian-Derived Bioactivity Peptide, for Acquired Potent Broad-Spectrum Antimicrobial and Improved Therapeutic Potential of Commensalism Coinfection of Pathogens” (J Med Chem, 2019).
Calls of active or inactive are those of the source. The calls are words filed in the database; no cut-off is given here.

How the values were obtained:
Escherichia coli [1] = experiment: Bactericidal activity against Escherichia coli ATCC 25922 assessed as reduction in bacterial growth at MBC by time-kill assay; assay type: functional, organism-based
Procedure, shortened: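 Time-kill assay. E. coli ATCC 25922, S. aureus ATCC 29213 or C. albicans cgmcc 2.2086 at a final 0.5-1×10^5 CFU mL-1 treated at 1×MBC/MFC. Aliquots collected at different times to calculate survival, with an untreated control. Mean of three independent experiments, each with three technical replicates.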

Lipid bilayer [2] = experiment: Induction of membrane disruption in PC/CL large unilamellar vesicles assessed as calcein-entrapped liposome leakage at 1 uM after 15 mins by spectrofluorophotometric assay relative to control; conditions: artificial membrane, 0.25 h
Escherichia coli [3] = experiment: Induction of cytoplasmic membrane depolarization in Escherichia coli ATCC 25922 assessed as fluorescence intensity at 2 uM up to 3000 secs by DiSC3-5 dye-based fluorescence spectrophotometric method
Procedure, shortened: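 Mid-log E. coli ATCC 25922 (OD600 0.05) loaded with 0.4 μM DiSC3-5 and 100 mM K+ in 5 mM HEPES pH 7.4 with 20 mM glucose until fluorescence stabilized. Peptide added in a 1-cm cuvette and fluorescence (ex 622, em 670 nm) recorded 0–3000 s. Triplicate, three biological replicates.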

[4] = Conformational stability in 50% trifluoro-ethyl alcohol assessed as alpha-helical structural propensity at 35 uM by CD spectra analysis; assay type: physicochemical
Procedure, shortened: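 CD spectra from 190 to 250 nm of peptide at 35 μM in 10 mM PBS, 30 mM SDS micelles or 50% TFE, recorded in a 1.0-mm quartz cell. Ellipticity was converted to mean residue ellipticity. Three independent scans, each averaged over more than 3 runs.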

Pseudomonas aeruginosa [5] = experiment: Antibacterial activity against Pseudomonas aeruginosa ATCC 27853 at sub-MBC measured after 30 serial passages; assay type: functional, organism-based
Procedure, shortened: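 P. aeruginosa ATCC 27853 passaged every 24 h by 100-fold dilution in MHB containing sub-MBC drug, for 30 passages. MBC was tested on the cells from each passage. Control cells were passaged in drug-free MHB. Run independently in triplicate with three biological replicates.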

Pseudomonas aeruginosa [6] = experiment: Bactericidal activity against melittin-resistant Pseudomonas aeruginosa ATCC 27853 incubated for 24 hrs followed by replating on agar plate and measured after overnight incubation; assay type: functional, organism-based
Candida albicans = experiment: Antifungal activity against Candida albicans cgmcc2.2086 infected in C57BL/6 mouse model of keratitis assessed as appearance of transparent irises at 1 to 5 mg/ml administered as topical eye drop every 5 mins for first 4 hrs and every 30 mins for next 7 hrs measured post-last dose; assay type: functional, organism-based
Escherichia coli [7] = experiment: Drug uptake in plasma membrane of Escherichia coli ATCC 25922 at MBC measured after 30 mins using FITC-labeled compound by microscopic analysis; assay type: ADME, organism-based; conditions: in vivo, 0.5 h
Procedure, shortened: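 E. coli ATCC 25922 or S. aureus ATCC 29213 (OD600 0.2) incubated with FITC-labeled peptide at 1×MBC, 37 °C, 30 min. Cells washed, resuspended with PI (10 μg/mL) in PBS, smeared and imaged by superresolution microscopy using 488 and 535 nm filters for FITC and PI. Peptide-free cells served as controls. Three independent scans.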

Lipid bilayer [8] = experiment: Induction of membrane disruption in PG/CL/PE large unilamellar vesicles assessed as calcein-entrapped liposome leakage at 8 uM after 15 mins by spectrofluorophotometric assay relative to control
Procedure, shortened: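 Calcein (70 mM)-loaded LUVs of PG/CL/PE (2:1:7 w/w/w, E. coli membrane mimic), made by freeze-thaw and 100-nm extrusion, free dye removed on Sephadex G-50. LUVs (100 μM) exposed to peptide (1–64 μM) for 15 min. Leakage read at ex 490/em 520 nm: liposomes alone are background, Triton X-100 is 100%. Independent triplicates.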

Lipopolysaccharide (LPS) = experiment: Displacement of BODIPY-TR-cadaverine from Escherichia coli O111:B4 LPS at 16 uM after 1 hr by spectrofluorophotometric method relative to control
Procedure, shortened: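 E. coli O111:B4 LPS (50 μg/mL) preloaded 4 h with BODIPY-TR-cadaverine (5 μg/mL) in 50 mM Tris, pH 7.4. Mixed 1:1 with peptide (1–64 µM series), 1 h at 37 °C, then fluorescence read. Expressed as %ΔF: 0% is probe with LPS and no peptide, 100% is probe with LPS plus 10 μg/mL polymyxin B. Three technical replicates.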

Escherichia coli [9] = experiment: Induction of outer membrane permeabilization in Escherichia coli ATCC 25922 at 4 uM by NPN-dye based assay relative to control
Procedure, shortened: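 Mid-log E. coli ATCC 25922 (OD600 0.2) incubated 30 min with NPN (10 μM) in 5 mM HEPES pH 7.4 with 5 mM glucose, then mixed 1:1 with peptide (1–64 μM). Fluorescence (ex 350/em 420 nm) recorded until it plateaued. Percent NPN uptake calculated relative to no peptide and to 10 μg/mL polymyxin B. Three independent experiments, triplicates.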

Escherichia coli [10] = experiment: Induction of morphological changes in Escherichia coli ATCC 25922 at MBD measured after 1 hr by atomic force microscopic analysis; assay type: functional, organism-based
Staphylococcus aureus [11] = experiment: Induction of morphological changes in Staphylococcus aureus ATCC 29213 at MBD measured after 1 hr by atomic force microscopic analysis; assay type: functional, organism-based
Staphylococcus aureus [12] = experiment: Induction of morphological changes in Staphylococcus aureus ATCC 29213 assessed as membrane creping at MBD measured after 1 hr by atomic force microscopic analysis; assay type: functional, organism-based
Staphylococcus aureus [13] = experiment: Induction of morphological changes in Staphylococcus aureus ATCC 29213 assessed as membrane blebbing at MBD measured after 1 hr by atomic force microscopic analysis; assay type: functional, organism-based
Escherichia coli [14] = experiment: Induction of morphological changes in Escherichia coli ATCC 25922 assessed as separation between outer membrane and cytoplasmic membrane at MBD measured after 1 hr by transmission electron microscopic analysis; assay type: functional, organism-based
Escherichia coli [15] = experiment: Induction of morphological changes in Escherichia coli ATCC 25922 assessed as appearance of visible sparse cytoplasmic distribution at MBD measured after 1 hr by transmission electron microscopic analysis; assay type: functional, organism-based
Escherichia coli [16] = experiment: Induction of morphological changes in Escherichia coli ATCC 25922 assessed as appearance of intracellular empty area at MBD measured after 1 hr by transmission electron microscopic analysis; assay type: functional, organism-based
Staphylococcus aureus [17] = experiment: Induction of morphological changes in Staphylococcus aureus ATCC 29213 assessed as sparse distribution of cytoplasm at MBD measured after 1 hr by transmission electron microscopic analysis; assay type: functional, organism-based
Staphylococcus aureus [18] = experiment: Induction of morphological changes in Staphylococcus aureus ATCC 29213 assessed as appearance of intracellular empty areas at MBD measured after 1 hr by transmission electron microscopic analysis; assay type: functional, organism-based
Escherichia coli [19] = experiment: Induction of outer membrane permeabilization in Escherichia coli ATCC 25922 at sub-MIC by NPN-dye based assay relative to control
Procedure, shortened: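 Mid-log E. coli ATCC 25922 (OD600 0.2) preloaded 30 min with 10 μM NPN in 5 mM HEPES, pH 7.4, 5 mM glucose; cells mixed with equal volume of peptide solutions (1 to 64 μM). Fluorescence (ex 350, em 420 nm) read until plateau, background-subtracted, expressed as % NPN uptake relative to 10 μg/mL polymyxin B (100%). Three independent experiments, triplicate each.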

**Q.** With CC[C@H](C)[C@H](NC(=O)CN)C(=O)NCC(=O)N[C@@H](C)C(=O)N[C@H](C(=O)N[C@@H](CC(C)C)C(=O)N[C@@H](CCCCN)C(=O)N[C@H](C(=O)N[C@@H](CC(C)C)C(=O)N[C@H](C(=O)N[C@H](C(=O)NCC(=O)N[C@@H](CC(C)C)C(=O)N1CCC[C@H]1C(=O)N[C@@H](C)C(=O)N[C@@H](CC(C)C)C(=O)N[C@H](C(=O)N[C@@H](CO)C(=O)N[C@@H](Cc1c[nH]c2ccccc12)C(=O)N[C@H](C(=O)N[C@@H](CCCCN)C(=O)N[C@@H](CCCNC(=N)N)C(=O)N[C@@H](CCCCN)C(=O)N[C@@H](CCCNC(=N)N)C(=O)N[C@@H](CCC(N)=O)C(=O)N[C@@H](CCC(N)=O)C(N)=O)[C@@H](C)CC)[C@@H](C)CC)[C@@H](C)O)[C@@H](C)O)C(C)C)C(C)C [MELITTIN] as the molecule, how does the Activity (Escherichia coli [1]) read?
**A.** Active

**Q.** And the Activity (Lipid bilayer [2])?
**A.** > 85%

**Q.** What about the Flu intensity (Escherichia coli [3]) of the same molecule?
**A.** 4000 a.u.

**Q.** For H-AARRILRWIFR-NH2, which Stability [4] is on record?
**A.** Stable

**Q.** For H-AARIILRWRFR-NH2, which Activity (Pseudomonas aeruginosa [5]) is on record?
**A.** Active

**Q.** And the Activity (Pseudomonas aeruginosa [6])?
**A.** Active

**Q.** What about the Activity (Candida albicans) of the same molecule?
**A.** Active

**Q.** What about the Drug uptake (Escherichia coli [7]) of the same molecule?
**A.** Active

**Q.** What about the Activity (Lipid bilayer [8]) of the same molecule?
**A.** > 40%

**Q.** And the Activity (Lipopolysaccharide (LPS))?
**A.** 99%

**Q.** And the Activity (Escherichia coli [9])?
**A.** >=50 - 51%

**Q.** What about the Activity (Escherichia coli [10]) of the same molecule?
**A.** Active

**Q.** What about the Activity (Staphylococcus aureus [11]) of the same molecule?
**A.** Active

**Q.** And the Activity (Staphylococcus aureus [12])?
**A.** Active

**Q.** And the Activity (Staphylococcus aureus [13])?
**A.** Active

**Q.** And the Activity (Escherichia coli [14])?
**A.** Active

**Q.** What about the Activity (Escherichia coli [15]) of the same molecule?
**A.** Active

**Q.** And the Activity (Escherichia coli [16])?
**A.** Active

**Q.** What about the Activity (Staphylococcus aureus [17]) of the same molecule?
**A.** Active

**Q.** What about the Activity (Staphylococcus aureus [18]) of the same molecule?
**A.** Active

**Q.** And the Activity (Escherichia coli [19])?
**A.** 15%
